Shown are actives, neighbours in structure and some others; about 2.8% of the full set was active somewhere.
JMJD2C inh: blocks human GASC-1 demethylase activity; Q9H3R0; GST-JMJD2C(1-420) H3K9me3 demethylation, DELFIA europium; inhibition, % at 2.35 µM; 330,000 compounds, 0.069% hits;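 active = more than half of a compound's replicate wells show inhibition beyond 50%, single wells judged on their own value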;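 note: signal counts dimethyl H3K9 product captured on neutravidin plate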
Rtt109 Vps75: inhibitors of Candida albicans Rtt109/Vps75 histone acetyltransferase | AID 540336 | inhibition, % at 34.9 µM | 330,000 compounds, 0.16% hits | purified Rtt109/Vps75, ThioGlo CoA-SH fluorescence, 4 h;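 active = inhibition of at least 50% in every replicate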
Target sequence (Q5AAJ8 whole entry, looked up): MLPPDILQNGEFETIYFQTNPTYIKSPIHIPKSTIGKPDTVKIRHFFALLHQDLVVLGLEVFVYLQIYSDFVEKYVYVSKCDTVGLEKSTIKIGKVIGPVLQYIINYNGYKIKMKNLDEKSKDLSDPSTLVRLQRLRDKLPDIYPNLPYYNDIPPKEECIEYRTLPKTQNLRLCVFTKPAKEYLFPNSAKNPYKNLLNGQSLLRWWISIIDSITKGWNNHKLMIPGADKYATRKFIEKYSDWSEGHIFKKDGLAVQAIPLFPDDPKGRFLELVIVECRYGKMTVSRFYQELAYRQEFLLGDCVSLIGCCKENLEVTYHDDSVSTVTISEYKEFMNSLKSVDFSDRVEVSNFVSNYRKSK
T cell modulator: T cell immune modulation candidate | 2C CD8+ T cell-vesicle binding, flow cytometry; stronger effect = lower value | response (vesicle binding), % at 7 µM | 330,000 compounds, 0.068% hits;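 active = response, share of CD8 T cells binding vesicles, and their 90th percentile fluorescence all below set limits, cut at about 80% in these data, passing the limit was not always enough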;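 note: values below 100% mean blocked vesicle binding to the CD8+ T cells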
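incubation = binding step 1.5 h, 37 °C, antibody labelling 20 min, ice | test system = 2C mouse CD8+ T cells | read-out basis = percent CD8+ FL2 mean versus row control | controls = Peptide-free naked vesicles (low) and QL9 vesicles with 0.7% DMSO vehicle (high) | detection = flow cytometry of vesicle-bound cells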
GRIN3A LBD mod: NR3A (human) ligand-binding domain modulation | NR3A LBD differential scanning fluorimetry, Tm shift; 0% = protein alone, 100% = glycine-bound protein | Tm shift relative to glycine control, % at 25 µM | 340,000 compounds, 2.5% hits;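 active = melting temperature shift of at least 10% of the positive control shift, at one fixed dose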
Numbers stand for hits; . = inactive; ? = inconclusive; / = no result shown.

SMILES | JMJD2C inh | Rtt109 Vps75 | T cell modulator | GRIN3A LBD mod
Cc1ccc(NC(=S)NC(=O)CC2CC(C)(C)OC2=O)cc1 (stereo not given) | . | . | . | .
O=C(N/N=C/c1ccc2c(c1)OCO2)C(=O)Nc1ccccc1Cl | . | . | . | 14
CC(=O)c1ccc(NC(=O)CSCC(=O)Nc2ccc3ccccc3c2)cc1 | . | . | . | 13
CCC(=O)Nc1ccc(NC(=O)c2ccc3ccccc3c2)cc1 | . | . | . | 10
COC(=O)CCC1(C(N)=O)CCC(=O)c2ccccc21 (stereo not given) | / | . | / | 12.6
CCOc1ccc(CNC(=O)CCC(=O)n2ncc3ccc(Cl)cc32)cc1 | . | . | . | .
CC(=O)c1ccc(NC(=O)Nc2ccc3c(c2)N(C)C(=O)CS3)cc1 | . | . | . | 19
CCNc1nc2c(cnn2C)c(=O)[nH]1 | / | . | / | .
CC(C)C(NS(=O)(=O)c1cccc2nsnc12)C(=O)NC1CCCCC1C (stereo not given) | . | . | . | .
Cc1ccc(S(=O)(=O)N2CCN(Cc3ccccc3C(F)(F)F)CC2)cc1 | . | . | . | 20
O=C(COC(=O)c1ccco1)NNC(=O)c1ccc(Cl)cc1 | 81.2 | . | . | .
CCc1ccc2c(c1)C(=O)c1ccccc1C2=O | . | . | . | 18
CCCCN(C(=O)CSc1nnnn1C)C1CCS(=O)(=O)C1 (stereo not given) | . | . | . | .
O=C(COC(=O)C1C2CC3OC(=O)C1C3C2)Nc1ccccc1 (stereo not given) | . | . | . | .
COC(=O)Nc1nc(-c2ccccc2)c(C(=O)c2ccccc2)s1 | . | . | . | .
CC1(C)CC(CC(=O)NC(=S)Nc2ccc([N+](=O)[O-])cc2)C(=O)O1 (stereo not given) | ? | . | . | 10
COc1cccc(NC(=O)CC(=O)c2ccc([N+](=O)[O-])cc2)c1 | . | . | . | 17
CN(C)Cc1c(C(=O)N/N=C/c2ccccc2OCc2c(F)cccc2Cl)nnn1-c1nonc1N | . | . | . | .
CCN(Cc1nc2ccccc2c(=O)[nH]1)C(=O)COc1ccccc1Cc1ccccc1 | / | . | / | 11
Cc1ccc(C(=O)NCC(=O)OCc2csc(-c3ccccc3)n2)cc1 | . | . | . | .
Cc1ccc(S(=O)(=O)N(C)c2ccccc2C(=O)N2CCOCC2)cc1 | . | . | . | .
COc1cccc(CC(O)CC2c3c(cc4c(c3OC)OCO4)CCN2C)c1 (stereo not given) | / | . | / | .
O=C(Nc1ccc(Cl)cc1C(F)(F)F)C(Sc1nnc(-c2cccs2)o1)c1ccccc1 (stereo not given) | . | . | . | 22
Cc1ccc(NC(=O)c2ccc(S(=O)(=O)N3CCCC3)cc2)cc1 | . | . | . | 16.0
CCOc1ccc(S(=O)(=O)Nc2nc3ccccc3nc2N2CCN(C)CC2)cc1 | . | . | . | .
SMILES | JMJD2C inh | Rtt109 Vps75 | T cell modulator | GRIN3A LBD mod
COc1cc(N/N=C(\C)c2ccc(O)c(C)c2)nc(-c2ccccc2)n1 | . | . | . | 22
CC(=O)Nc1ccc(S(=O)(=O)Nc2ccccc2C(=O)N2CCCC2)cc1 | . | . | . | .
CC(=O)Nc1ccc(S(=O)(=O)Nc2nc3ccccc3nc2Nc2ccc3ccccc3c2)cc1 | . | . | . | 34
Cn1ncc2c(Nc3ccccc3Br)ncnc21 | . | . | . | 14
CCC(Oc1ccccc1)C(=O)Nc1ccccc1C(=O)N1CCN(C)CC1 (stereo not given) | . | . | . | 11
COc1ccc(C(=O)CC(Nc2ccc([N+](=O)[O-])cc2)c2ccc(Cl)cc2)cc1 (stereo not given) | . | . | . | 11
O=S(=O)(Nc1nc2ccccc2nc1Nc1ccc2c(c1)OCCO2)c1cccs1 | . | . | . | 13
Cc1ccc(-c2nnn3c2nc(NCCc2ccc(S(N)(=O)=O)cc2)c2ccccc23)cc1 | . | . | . | 86
CCN(c1cccc(C)c1)S(=O)(=O)c1cc2c3c(c1)CCN3C(=O)CC2 | ? | . | . | .
COc1ccc(S(=O)(=O)N2CCCCC2)cc1NC(=O)CSc1ncccn1 | . | . | . | .
COc1ccc(Cl)cc1N(CC(=O)Nc1ccccc1C(=O)NCc1ccco1)S(C)(=O)=O | . | . | . | .
CCOC(=O)c1cc(-c2ccccc2)sc1NC(=O)COC(=O)c1cccc(S(N)(=O)=O)c1 | . | . | . | .
CN(C)Cc1c(C(=O)N/N=C/c2cccc(OCc3c(F)cccc3Cl)c2)nnn1-c1nonc1N | . | . | . | 24
Fc1cc(F)c(C2SCCN2C(=S)Nc2cccc(C(F)(F)F)c2)c(F)c1 (stereo not given) | . | . | . | 15.9
COc1ccc(NC(=O)Nc2ccc3c(c2)N(C)C(=O)CS3)cc1Cl | . | . | . | 27
O=C(CN1CCOCC1)Nc1cccc(C(F)(F)F)c1 | . | 55.5 | . | .
Cc1cccc(OCCC(=O)NNC(=O)c2ccoc2C)c1 | . | . | . | .
COc1cc(C(=O)OCc2csc(CC(=O)Nc3ccccc3C)n2)ccc1OCC(C)C | / | . | / | .
O=C1C(=C2SCCCS2)CC/C1=C\c1ccc(F)cc1 | . | . | . | .
CCC(Cc1ccccc1)NS(=O)(=O)c1csc(C(N)=O)c1 (stereo not given) | . | . | . | .
O=C(CSc1nc2ccccc2c(=O)n1Cc1ccccc1)Nc1ccc(Br)cc1C(=O)O | . | . | . | .
CCO[C@@H]1OC(C(N)=O)=C[C@H](c2cn(C(C)=O)c3ccccc23)[C@H]1CCCO | . | . | . | .
COc1ccc(NC(=O)Nc2ccc3c(c2)N(C)C(=O)CS3)cc1OC | . | . | . | .
CC(=O)Nc1ccc(S(=O)(=O)Nc2nc3ccccc3nc2Nc2cccc(O)c2)cc1 | . | . | . | 19
CCCOc1ccc(N2C(=O)CC(N(Cc3ccc(OC)cc3)C(=S)Nc3ccccc3)C2=O)cc1 (stereo not given) | . | . | . | 24.2
SMILES | JMJD2C inh | Rtt109 Vps75 | T cell modulator | GRIN3A LBD mod
O=C(O)C(c1ccccc1)N1C(=O)/C(=C\c2ccc(-c3ccc(Br)cc3)o2)SC1=S (stereo not given) | . | . | / | .
Nc1nc2c(-c3ccc(Br)cc3)nnn2c2ccccc12 | . | . | . | 37
O=C(NCCc1ccc(F)cc1)Nc1ccc([N+](=O)[O-])cc1 | . | . | . | .
COc1ccccc1/C=C/CN1CCC(n2nccc2NC(=O)C2CC2)CC1 | . | . | . | .
CCN(C[C@H]1N[C@@](C)(C(=O)OC)[C@H]2C(=O)N(Cc3ccccc3)C(=O)[C@@H]12)S(=O)(=O)c1ccc(C)cc1 | / | . | . | .
COc1cc(N/N=C(\C)c2ccc(N)cc2)nc(-c2ccccc2)n1 | . | . | . | .
CN1/C(=C\C(=O)Nc2ccc(Br)cc2)C(C)(C)c2ccccc21 | . | . | . | 19
CC(C)CCNC(=O)c1nn(Cc2ccccc2)c(=O)c2ccccc12 | . | . | . | .
S=C(NCc1ccco1)Nc1cccc(Cl)c1 | . | . | . | .
CCn1c2ccccc2n2c(=O)c(=O)n(CC(=O)Nc3ccc(C(C)C)cc3)nc12 | . | . | . | 13

Source: PubChem BioAssay (several laboratories)
